Calls of active or inactive are those of the source. The rule behind the calls is not given here.
What was measured:
FLC clone 745 [1] = assay: Induction of cell cycle arrest in HMBA-stimulated mouse FLC clone 745 cells assessed as accumulation cells at G1/G0 phase at 10^-6 M after 72 hrs by PI staining based flow cytometric analysis (reference value: 7.19%); type: functional; details: dose 1 10^-6M, at 1 µM
How it was run: (§1)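 MEL cells plated at 5 × 10^5 per well and synchronized by serum deprivation for 24 h. Cells then incubated with compound at 10−6 M, alone or with HMBA 5 × 10−3 M, for 24, 48 and 72 h. Fixed in 70% ethanol overnight at 4 °C, stained with propidium iodide, and DNA content measured by flow cytometry to assign subG1, G1, S, G2/M and >4N fractions.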

FLC clone 745 [2] = assay: Induction of cell cycle arrest in HMBA-stimulated mouse FLC clone 745 cells assessed as accumulation cells at subG1 phase at 10^-6 M after 72 hrs by PI staining based flow cytometric analysis (reference value: 58.77%); type: functional; details: dose 1 10^-6M, at 1 µM; how it was run: as §1
FLC clone 745 [3] = assay: Induction of cell cycle arrest in HMBA-stimulated mouse FLC clone 745 cells assessed as accumulation cells at G1/G0 phase at 10^-6 M after 24 hrs by PI staining based flow cytometric analysis (reference value: 17.28%); type: functional; details: dose 1 10^-6M, at 1 µM; how it was run: as §1
FLC clone 745 [4] = assay: Induction of cell cycle arrest in HMBA-stimulated mouse FLC clone 745 cells assessed as accumulation cells at > 4N phase at 10^-6 M after 48 hrs by PI staining based flow cytometric analysis (reference value: 2.83%); type: functional; details: dose 1 10^-6M, at 1 µM; how it was run: as §1
FLC clone 745 [5] = assay: Induction of cell cycle arrest in mouse FLC clone 745 cells assessed as accumulation cells at S phase at 10^-6 M after 24 hrs by PI staining based flow cytometric analysis (reference value: 28.46%); type: functional; details: dose 1 10^-6M, at 1 µM; how it was run: as §1
FLC clone 745 [6] = assay: Induction of cell cycle arrest in HMBA-stimulated mouse FLC clone 745 cells assessed as accumulation cells at G2/M phase at 10^-6 M after 48 hrs by PI staining based flow cytometric analysis (reference value: 6.67%); type: functional; details: dose 1 10^-6M, at 1 µM; how it was run: as §1
FLC clone 745 [7] = assay: Inhibition of G9a/GLP in HMBA-stiumulated mouse FLC clone 745 cells assessed as increase in HBB mRNA expression at 10^-6 M after 48 hrs by qPCR analsysis; type: cell-based; details: dose 1.0 10^-6M
How it was run: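 MEL cells treated for 48 h with HMBA 5 × 10−3 M plus compound at 10−6 M. Total RNA reverse-transcribed, and β-globin transcripts measured by qPCR. Data normalized to β-actin using the 2−ΔΔCt method; Student's t-test.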

FLC clone 745 [8] = assay: Induction of cell cycle arrest in mouse FLC clone 745 cells assessed as accumulation cells at > 4N phase at 10^-6 M after 72 hrs by PI staining based flow cytometric analysis (reference value: 14.89%); type: functional; details: dose 1 10^-6M, at 1 µM; how it was run: as §1
[9] = Cytotoxicity against HMBA-stiumulated mouse FLC clone 745 cells assessed as cell viability measured after 48 hrs by Neubauer chamber based microscopic analysis (reference value: 50.563%); type: toxicity; details: HMBA-stimulated FLC clone 745 cells, read-out: Activity
FLC clone 745 [10] = assay: Induction of cell cycle arrest in HMBA-stimulated mouse FLC clone 745 cells assessed as accumulation cells at S phase at 10^-6 M after 48 hrs by PI staining based flow cytometric analysis (reference value: 31.43%); type: functional; details: dose 1 10^-6M, at 1 µM; how it was run: as §1
FLC clone 745 [11] = assay: Induction of cell cycle arrest in HMBA-stimulated mouse FLC clone 745 cells assessed as accumulation cells at G1/G0 phase at 10^-6 M after 48 hrs by PI staining based flow cytometric analysis (reference value: 15.23%); type: functional; details: dose 1 10^-6M, at 1 µM; how it was run: as §1
K562 [12] = assay: Induction of apoptosis in human K562 cells assessed as effect on Bax mRNA expression level at 1 to 10 uM cells after 48 hrs by qPCR analysis; type: toxicity, cell-based; details: k562, 48 h, dose 1-10 µM
How it was run: (§2)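 K562 cells at 10^5 cells/ml grown without compound (control) or with 10−6 M or 10−5 M compound for 48 h. Total RNA isolated, then checked by gel electrophoresis and spectrophotometry. Transcripts quantified by qPCR.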

FLC clone 745 [13] = assay: Cytotoxicity against mouse FLC clone 745 cells assessed as reduction in cell viability at IC50 concentration measured up to 96 hrs by Neubauer chamber based microscopic analysis; type: toxicity; details: flc clone 745, 96 h
How it was run: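 MEL-745 cells treated continuously with compound at its previously determined 48 h IC50, without inducer, for up to 96 h. Total cell number counted daily in a Neubauer chamber. Final DMSO ≤0.2% v/v.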

[14] = Inhibition of G9a/GLP in HMBA-stiumulated mouse FLC clone 745 cells assessed as increase in erythroid differentiation at IC50 concentration measured after 96 hrs by benzidine-H2O2 based assay (reference value: 79.45%); details: condition erythroleukemia
FLC clone 745 [15] = assay: Induction of cell cycle arrest in mouse FLC clone 745 cells assessed as accumulation cells at subG1 phase at 10^-6 M after 48 hrs by PI staining based flow cytometric analysis (reference value: 9.79%); type: functional; details: dose 1 10^-6M, at 1 µM; how it was run: as §1
[16] = Inhibition of G9a/GLP in HMBA-stiumulated mouse FLC clone 745 cells assessed as increase in erythroid differentiation at IC50 concentration measured after 72 hrs by benzidine-H2O2 based assay (reference value: 69.6%); details: condition erythroleukemia
FLC clone 745 [17] = assay: Induction of cell cycle arrest in HMBA-stimulated mouse FLC clone 745 cells assessed as accumulation cells at > 4N phase at 10^-6 M after 24 hrs by PI staining based flow cytometric analysis (reference value: 9.83%); type: functional; details: dose 1 10^-6M, at 1 µM; how it was run: as §1
[18] = Cytotoxicity against mouse FLC clone 745 cells assessed as reduction in cell viability measured after 48 hrs by Neubauer chamber based microscopic analysis; type: toxicity
K562 [19] = assay: Induction of apoptosis in human K562 cells assessed as effect on caspase-3 mRNA expression level at 1 to 10 uM cells after 48 hrs by qPCR analysis; type: toxicity, cell-based; details: k562, 48 h, dose 1-10 µM; how it was run: as §2
FLC clone 745 [20] = assay: Induction of cell cycle arrest in mouse FLC clone 745 cells assessed as accumulation cells at G1/G0 phase at 10^-6 M after 48 hrs by PI staining based flow cytometric analysis (reference value: 25.43%); type: functional; details: dose 1 10^-6M, at 1 µM; how it was run: as §1
FLC clone 745 [21] = assay: Induction of cell cycle arrest in HMBA-stimulated mouse FLC clone 745 cells assessed as accumulation cells at subG1 phase at 10^-6 M after 24 hrs by PI staining based flow cytometric analysis (reference value: 41.78%); type: functional; details: dose 1 10^-6M, at 1 µM; how it was run: as §1
FLC clone 745 [22] = assay: Induction of cell cycle arrest in mouse FLC clone 745 cells assessed as accumulation cells at subG1 phase at 10^-6 M after 24 hrs by PI staining based flow cytometric analysis (reference value: 24.11%); type: functional; details: dose 1 10^-6M, at 1 µM; how it was run: as §1
FLC clone 745 [23] = assay: Induction of cell cycle arrest in HMBA-stimulated mouse FLC clone 745 cells assessed as accumulation cells at G2/M phase at 10^-6 M after 24 hrs by PI staining based flow cytometric analysis (reference value: 9.52%); type: functional; details: dose 1 10^-6M, at 1 µM; how it was run: as §1
FLC clone 745 [24] = assay: Induction of cell cycle arrest in HMBA-stimulated mouse FLC clone 745 cells assessed as accumulation cells at > 4N phase at 10^-6 M after 72 hrs by PI staining based flow cytometric analysis (reference value: 4.66%); type: functional; details: dose 1 10^-6M, at 1 µM; how it was run: as §1
K562 [25] = assay: Induction of apoptosis in human K562 cells assessed as effect on caspase-9 mRNA expression level at 1 to 10 uM cells after 48 hrs by qPCR analysis; type: toxicity, cell-based; details: k562, 48 h, dose 1-10 µM; how it was run: as §2
FLC clone 745 [26] = assay: Induction of cell cycle arrest in mouse FLC clone 745 cells assessed as accumulation cells at S phase at 10^-6 M after 48 hrs by PI staining based flow cytometric analysis (reference value: 29.53%); type: functional; details: dose 1 10^-6M, at 1 µM; how it was run: as §1

Compound `COc1cc2c(cc1OCCCN1CCCC1)N=C(N)C21CCC1` has an Activity (FLC clone 745 [1]) of 8.17%, an Activity (FLC clone 745 [2]) of 62.86% and an Activity (FLC clone 745 [3]) of 12.13%. The Activity (FLC clone 745 [4]) was 3.08%, the Activity (FLC clone 745 [5]) was 23.91% and the Activity (FLC clone 745 [6]) was 5.67%. The inhibition (FLC clone 745 [7]) was “Active”, the Activity (FLC clone 745 [8]) was 11.78% and the viability at 48 h [9] was 42.8%. For the same compound, the Activity (FLC clone 745 [10]) was 28.62%, the Activity (FLC clone 745 [11]) was 11.73% and the Activity (K562 [12]) was “Non-Toxic”. For the same compound, the Activity (FLC clone 745 [13]) was “Non-Toxic”, the “inhibition (INH)” value [14] was 83.75% and the Activity (FLC clone 745 [15]) was 18.28%. The “inhibition (INH)” value [16] was 76.6%, the Activity (FLC clone 745 [17]) was 9.28% and the IC50 at 48 h [18] was greater than 100 µM. For the same compound, the Activity (K562 [19]) was “Non-Toxic”, the Activity (FLC clone 745 [20]) was 21% and the Activity (FLC clone 745 [21]) was 55.4%. It also gave an Activity (FLC clone 745 [22]) of 37.13%, an Activity (FLC clone 745 [23]) of 6.93% and an Activity (FLC clone 745 [24]) of 2.89%. The Activity (K562 [25]) was “Non-Toxic” and the Activity (FLC clone 745 [26]) was 29.12%.

Source: ChEMBL document CHEMBL5712920, “The histone methyltransferase inhibitor A-366 enhances hemoglobin expression in erythroleukemia cells upon co-exposure with chemical inducers in culture” (J Biol Res (Thessalon), 2021)
